These results are taken from ChEMBL document CHEMBL4024803, “New Steroidal 4-Aminoquinolines Antagonize Botulinum Neurotoxin Serotype A in Mouse Embryonic Stem Cell Derived Motor Neurons in Postintoxication Model” (J Med Chem, 2018).

Data set [1] concerns the target Botulinum neurotoxin type A (Clostridium botulinum) (UniProt P0DPI0). Kind of data set: (§1) Inhibition of Clostridium botulinum BoNT/A light chain using P39 as substrate preincubated for 10 mins followed by substrate addition measured after 10 mins by HPLC method.
For data set [2], the target named is Botulinum neurotoxin type A (Clostridium botulinum, UniProt P0DPI0). The description is as §1.
The target in data set [3] is Botulinum neurotoxin type A (Clostridium botulinum) (UniProt P0DPI0). Briefly: Inhibition of Clostridium botulinum BoNT/A holotoxin-mediated SNAP-25 cleavage in mouse HBG3 cell-derived motor neurons assessed as full length of SNAP-25 at 20 uM preincubated for 30 mins followed by intoxication measured after 4 hrs by Western blot method relative to control. Also on record: scale not given: the % may be the effect or the level left.

Data set [4] is described as follows: Distribution co-efficient, log D of the compound at pH 1 by reversed-phase thin-layer chromatographic method. The class given is physicochemical. The note with it: buffer. The essentials: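 Reversed-phase thin-layer chromatography at pH 1, mobile phase MeOH/HCl (70/30).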
Data set [5] deals with Botulinum neurotoxin type A (Clostridium botulinum) (UniProt P0DPI0). Kind of data set: Inhibition of Clostridium botulinum BoNT/A holotoxin-mediated SNAP-25 cleavage in mouse HBG3 cell-derived motor neurons preincubated for 30 mins followed by intoxication measured after 4 hrs by Western blot method.
Data set [6] shares this target. Kind of data set: Inhibition of Clostridium botulinum BoNT/A holotoxin-mediated SNAP-25 cleavage in mouse HBG3 cell-derived motor neurons assessed as full length of SNAP-25 at 10 uM preincubated for 30 mins followed by intoxication measured after 4 hrs by Western blot method relative to control. Set-up: scale not given: the % may be the effect or the level left.
The target is the same in data set [7]. Kind of data set: Inhibition of Clostridium botulinum BoNT/A light chain at 20 uM using P39 as substrate preincubated for 10 mins followed by substrate addition measured after 10 mins by HPLC method relative to control. The essentials:
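Purified BoNT/A light chain (20 nM) with 0.2 mg/mL BSA in 50 mM HEPES pH 7.4, preincubated with compound for 10 min at room temperature. Cleavage fragments were separated by reversed-phase HPLC (214/280 nm). Percent inhibition was taken from fragment peak areas with vs without compound. Mean of three experiments.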

Data set [8] is described as follows: Distribution co-efficient, log D of the compound at pH 10 by reversed-phase thin-layer chromatographic method. The class given is physicochemical. The note with it: buffer. The essentials: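 Reversed-phase thin-layer chromatography at pH 10, mobile phase acetone/NH3/H2O (85/5/10).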

On to `N#Cc1ccc(-c2ccc(-c3ccc(CNCCCCNc4ccnc5ccccc45)cc3)s2)cc1`, for which the inhibition result in data set [1] is “Dose-dependent effect”; in data set [5], “Dose-dependent effect”; in data set [7], 67%. This molecule returned an IC50 in data set [2] of 9.3 µM. The Activity in data set [3] came out at 39%; in data set [6], 18%. Moreover, the chromatographic logD in data set [4] was found to be 2.93.

Take `CC(CCCNCc1ccc(-c2csc3ccc(F)cc23)cc1)Nc1ccnc2ccccc12` (stereo unspecified): the inhibition entry was “Dose-dependent effect” in data set [1], “Dose-dependent effect” in data set [5] and 69% in data set [7]. Moreover, the IC50 in data set [2] was 8.8 µM. The Activity in data set [3] and in data set [6] was 62% each time. The chromatographic logD in data set [8] was determined as 3.98.

`N#Cc1ccc(-c2ccc(-c3ccc(CNCCCCCCCCNc4ccnc5cc(Cl)ccc45)cc3)s2)cc1` gave an inhibition in data set [7] of 14%.

With `CC(CCNCCC12CC3CC(CC(C3)C1)C2)Nc1c(F)cnc2cc(Cl)ccc12` (stereo unspecified), the Activity in data set [3] amounted to 29%; in data set [6] it was 30%. For the same molecule, the inhibition result was “Dose-dependent effect” in data set [5] and 2% in data set [7]. This molecule had a chromatographic logD in data set [8] of 4.33.

Turning to `N#Cc1ccc(-c2ccc(-c3cccc(CNCCCCCCNc4ccnc5ccccc45)c3)s2)cc1`, the inhibition entry in data set [1] was “Dose-dependent effect”; in data set [5], “Dose-dependent effect”; in data set [7] it was 68%. The molecule also had a half-inhibitory concentration (IC50) in data set [2] of 8.7 µM. Besides, the figures for the Activity in data set [3] and in data set [6] were 71% and 46%, respectively. In data set [4], the chromatographic logD came to 3.08.

`C#Cc1ccc(-c2ccc(-c3ccc(CNCCCCCCCCNc4ccnc5ccccc45)cc3)s2)cc1`: the inhibition in data set [7] turned out to be 53%.

Turning to `CC(=O)O[C@H]1C[C@H]2[C@@H]([C@H](OC(C)=O)C[C@@H]3C[C@H](N)CC[C@@]32C)[C@@H]2CC[C@H]([C@H](C)CCCN(C)CCCCNc3ccnc4ccccc34)[C@@]12C`, the values for the inhibition entry in data set [1], in data set [5] and in data set [7] were “Dose-dependent effect”, “Dose-dependent effect” and 52%, respectively. The midpoint of inhibition in data set [2], the IC50, lay at 1.5 µM. The Activity came out at 69% in data set [3] and 70% in data set [6]. For the same molecule, the chromatographic logD in data set [4] is 2.11.

For `CC(CCNCCC12CC3CC(CC(C3)C1)C2)Nc1ccnc2ccccc12` (stereo unspecified), the inhibition in data set [7] worked out at 42%.

`CC(CCNc1ccnc2cc(Cl)ccc12)NCC12CC3CC(CC(C3)C1)C2` (stereo unspecified): the inhibition entry in data set [1] was “Dose-dependent effect”; in data set [5], “Dose-dependent effect”; in data set [7] it was 65%. Besides, half-maximal inhibition in data set [2] (IC50) required 2.7 µM. The Activity in data set [3] is 30%; in data set [6] it was 29%. In data set [8], this molecule registered a chromatographic logD of 3.4.

In the case of `N#Cc1ccc2c(-c3ccc(CNCCCCCCNc4ccnc5ccccc45)cc3)csc2c1`, the inhibition in data set [7] came to 8%.

In data set [7], `Fc1ccc2scc(-c3ccc(CNCCCCNc4ccnc5ccccc45)cc3)c2c1` came in with an inhibition of 34%.

In the case of `N#Cc1ccc(-c2ccc(-c3ccc(CNCCCCCCNc4ccnc5cc(Cl)ccc45)cc3)s2)cc1`, the inhibition in data set [7] stood at 30%.

In data set [7], `C#Cc1ccc(-c2ccc(-c3ccc(CNCCNc4ccnc5cc(Cl)ccc45)cc3)s2)cc1` had an inhibition of 19%.

As to `CC(CCNCCC12CC3CC(CC(C3)C1)C2)Nc1ccnc2cc(Cl)ccc12` (stereo unspecified), the inhibition in data set [7] stood at 64%.

`CC(=O)O[C@H]1C[C@H]2[C@@H]([C@H](OC(C)=O)C[C@@H]3C[C@H](N)CC[C@@]32C)[C@@H]2CC[C@H]([C@H](C)CCCNCCCC(=O)Nc3ccnc4cc(Cl)ccc34)[C@@]12C` came in with an inhibition in data set [7] of 37%.

As to `CC(CCNCC12CC3CC(CC(C3)C1)C2)Nc1c(F)cnc2cc(Cl)ccc12` (stereo unspecified), the Activity came to 35% in data set [3] and 31% in data set [6]. Further, the inhibition result in data set [5] is “Dose-dependent effect”; in data set [7], 15%. This molecule also displayed a chromatographic logD in data set [8] of 3.24.

As to `N#Cc1ccc2scc(-c3ccc(CNCCCCNc4ccnc5ccccc45)cc3)c2c1`, the inhibition result in data set [1] is “Dose-dependent effect”; in data set [5], “Dose-dependent effect”; in data set [7] it was 84%. Moreover, the midpoint of inhibition in data set [2], the IC50, lay at 4.6 µM. Also, the results for the Activity in data set [3] and in data set [6] were 26% and 21%, respectively. The chromatographic logD in data set [8] is 3.67.

The molecule `N#Cc1ccc2c(-c3ccc(CNCCCCNc4ccnc5ccccc45)cc3)csc2c1` showed an inhibition in data set [7] of 23%.

As to `CC(CCCNCc1ccc(-c2csc3ccc(C#N)cc23)cc1)Nc1ccnc2ccccc12` (stereo unspecified), the inhibition entry in data set [1] is “Dose-dependent effect”; in data set [5] it was “Dose-dependent effect”; in data set [7], 61%. This molecule gave an IC50 in data set [2] of 10.2 µM. Moreover, the Activity in data set [3] came out at 53%; in data set [6], 34%. This molecule showed a chromatographic logD in data set [8] of 3.67.

For `N#Cc1ccc2scc(-c3ccc(CNCCCCCCNc4ccnc5ccccc45)cc3)c2c1`, the inhibition result is “Dose-dependent effect” in data set [1], “Dose-dependent effect” in data set [5] and 75% in data set [7]. In data set [2], this molecule yielded an IC50 of 3.3 µM. Also, the Activity in data set [3] came to 43%; in data set [6], 36%. Besides, the chromatographic logD in data set [8] came to 3.85.

As to `CN(CCCCCCNc1ccnc2ccccc12)Cc1ccc(-c2ccc(-c3ccc(C#N)cc3)s2)cc1`, the inhibition in data set [7] was 55%.

On to `N#Cc1ccc(-c2ccc(-c3ccc(CNCCNc4ccnc5cc(Cl)ccc45)cc3)s2)cc1`, for which the inhibition in data set [7] amounted to 36%.

Take `CC(CCNc1ccnc2ccccc12)NCCC12CC3CC(CC(C3)C1)C2` (stereo unspecified): the Activity in data set [3] worked out at 24%; in data set [6] it was 23%. For the same molecule, in data set [5], the inhibition entry was “Dose-dependent effect”.

`CC(=O)O[C@H]1C[C@H]2[C@@H]([C@H](OC(C)=O)C[C@@H]3C[C@H](N)CC[C@@]32C)[C@@H]2CC[C@H]([C@H](C)CCCN(C)CCCC(C)Nc3ccnc4ccccc34)[C@@]12C` (mixture of isomers): the inhibition entry is “Dose-dependent effect” in data set [1], “Dose-dependent effect” in data set [5] and 85% in data set [7]. In addition, the IC50 in data set [2] was 0.7 µM. Also, the figures for the Activity in data set [3] and in data set [6] were 41% and 20%, respectively. Also, the chromatographic logD in data set [4] turned out to be 2.38.

In the case of `CN(CCCCNc1ccnc2ccccc12)Cc1ccc(-c2csc3ccc(F)cc23)cc1`, the Activity in data set [3] turned out to be 55%; in data set [6] it was 44%. The inhibition entry in data set [5] was “Dose-dependent effect”; in data set [7], 46%. In addition, the chromatographic logD in data set [8] was found to be 3.98.

In data set [7], `CC(CCCN(C)Cc1ccc(-c2csc3ccc(F)cc23)cc1)Nc1ccnc2ccccc12` (stereo unspecified) registered an inhibition of 48%.

Regarding `CN(CCCNc1ccnc2ccccc12)CC12CC3CC(CC(C3)C1)C2`, the Activity in data set [3] was found to be 31%; in data set [6], 30%. Besides, the results for the inhibition result in data set [5] and in data set [7] were “Dose-dependent effect” and 30%, respectively.

On to `CC(CCNCC12CC3CC(CC(C3)C1)C2)Nc1c(F)cnc2ccccc12` (stereo unspecified), for which the Activity in data set [3] is 23%; in data set [6], 24%. The inhibition entry in data set [5] is “Dose-dependent effect”. In addition, the chromatographic logD in data set [8] came out at 3.09.

Take `Fc1ccc2scc(-c3ccc(CNCCCCCCNc4ccnc5ccccc45)cc3)c2c1`: the inhibition in data set [7] amounted to 56%.

Take `CC(CCNCCC12CC3CC(CC(C3)C1)C2)Nc1c(F)cnc2ccccc12` (stereo unspecified): the Activity stood at 32% in data set [3] and 30% in data set [6]. For the same molecule, the inhibition entry in data set [5] is “Dose-dependent effect”. Further, the chromatographic logD in data set [8] turned out to be 4.13.

As for `N#Cc1ccc(-c2ccc(-c3ccc(CNCCCCCCNc4ccnc5ccccc45)cc3)s2)cc1`, the results for the inhibition result in data set [1], in data set [5] and in data set [7] were “Dose-dependent effect”, “Dose-dependent effect” and 70 to 80%, respectively. Besides, in data set [2], the IC50 was found to be 3.4 µM. Besides, the figures for the Activity in data set [3] and in data set [6] were 48% and 22%, respectively. The molecule further came in with a chromatographic logD in data set [4] of 3.08.

`CC(CCN(C)CC12CC3CC(CC(C3)C1)C2)Nc1ccnc2ccccc12` (stereo unspecified): the inhibition entry in data set [1] was “Dose-dependent effect”; in data set [5], “Dose-dependent effect”; in data set [7], 51%. This molecule also came in with an IC50 in data set [2] of 5.2 µM. Moreover, the Activity is 46% in data set [3] and 47% in data set [6].

Turning to `CN(CCCNc1ccnc2ccccc12)CCC12CC3CC(CC(C3)C1)C2`, the inhibition in data set [7] is 31%.
